Results collected from several papers.
Lines come from different studies, so protocols differ.
Target: Cholecystokinin receptor type A (CCKAR, Homo sapiens, UniProt P32238)
Residues used in one study (P32238 1-428): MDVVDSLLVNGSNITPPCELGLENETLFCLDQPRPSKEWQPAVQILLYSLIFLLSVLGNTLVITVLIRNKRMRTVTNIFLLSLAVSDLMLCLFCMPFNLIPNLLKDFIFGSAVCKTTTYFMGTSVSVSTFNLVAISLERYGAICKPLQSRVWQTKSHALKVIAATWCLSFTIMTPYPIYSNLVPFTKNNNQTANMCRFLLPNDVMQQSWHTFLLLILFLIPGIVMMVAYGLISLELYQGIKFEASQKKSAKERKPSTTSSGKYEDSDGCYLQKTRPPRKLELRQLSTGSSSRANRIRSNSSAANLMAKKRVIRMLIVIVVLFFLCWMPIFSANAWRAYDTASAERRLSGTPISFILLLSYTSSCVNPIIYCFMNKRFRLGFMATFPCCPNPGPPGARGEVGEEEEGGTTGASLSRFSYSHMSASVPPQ

Compound | observed | method | tested at | endpoint | result
Nc1ncc(-c2nc(N3CCOCC3)nc(N3CCOCC3)n2)c(C(F)F)n1 | cell-free assay |  | 10 µM | remaining signal | 118%
CCN(CC)CCCC[C@H](NC(=O)[C@H](CC(C)C)NC(=O)[C@H](C)NC(=O)[C@H](Cc1ccccc1)NC(=O)c1ccc(C(C)(C)C)cc1)C(=O)N[C@@H](CO)C(=O)OC | ligand displacement | radioligand | 10 µM | remaining binding | 67.2%
C[C@H](C(=O)N[C@H]1COc2ccccc2[C@@H]1S(C)(=O)=O)c1ccc(F)cc1 | cell-free assay |  | 10 µM | inhibition | -11%
COc1ccc(S(=O)(=O)N2CCCCC2)cc1C | ligand displacement | radioligand | 10 µM | inhibition | < 30%
O=C(Nc1cccnn1)N1CCN([C@@H]2CCOc3cc(C(F)(F)F)ccc32)CC1 | cell-free assay |  | 20 µM | inhibition | 20%
Clc1ccc2c(C3CCN(CCc4c[nH]c5ccccc45)CC3)c[nH]c2c1 | ligand displacement | radioligand | 10 µM | inhibition | 25%
CN(CCN1CCC(OC(=O)Nc2ccccc2-c2ccccc2)CC1)C(=O)c1ccc(CN2CCC(C(N)=O)CC2)cc1 | ligand displacement | radioligand | 1 µM | inhibition | 2%
c1ccc(C(NCCNC(c2ccccc2)c2ccccc2)c2ccccc2)cc1 | cell-free assay |  | 10 µM | inhibition | 7%
Cc1ncc(C)n2nc(/C=C/c3nc(N4CCCC4)cc(N4CCOCC4)n3)nc12 | ligand displacement |  | 10 µM | inhibition | -33%
